Values belong to the compound of their own block, whether it stands above or below them.
Tests used:
PAMPA permeability = type: in vitro ADME; settings: PBS pH 7.4, 5 h incubation
In short: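 DMSO stocks of test compound were diluted in PBS pH 7.4 and added to the donor side of a precoated PAMPA plate, with PBS pH 7.4 as acceptor, for 5 h. Both compartments were quantified by chemiluminescent nitrogen detection against a calibration curve, with background nitrogen corrected. Effective permeability was calculated from donor and acceptor concentrations, using measured rather than assumed solubility.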

16-member kinase panel = test: Eurofins custom enzymatic kinase panel, count of kinases inhibited; type: biochemical; settings: 16-member Eurofins panel, 1 μM
In short: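 Radiometric kinase assays were run with ATP at Km. Each test compound was tested at a single concentration of 1 μM, in duplicate, against each panel kinase, with results as percent of control. The count is the number of kinases at ≤ 10 PoC, i.e. inhibited ≥ 90%.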

[1] = test system: 403 wild-type (WT) human kinases; test: DiscoverX scanMAX kinome-wide selectivity screen; type: binding; settings: 403 WT human kinases; for no. kinases with PoC < 10: DiscoverX scanMAX, 1 μM; for S10 (1 μM): Percentage of screened kinases with PoC values < 10 at 1 μM
DRAK1 (DRAK1-NLuc) = target: T1, DRAK1 (DRAK1-NLuc) (Homo sapiens, UniProt Q9UEE5); test: NanoBRET cellular target engagement assay; type: cell-based; settings: HEK293, 0.5 μM tracer K-9; n = 1 where no error, SEM n = 3
T1 sequence (Q9UEE5 1-414): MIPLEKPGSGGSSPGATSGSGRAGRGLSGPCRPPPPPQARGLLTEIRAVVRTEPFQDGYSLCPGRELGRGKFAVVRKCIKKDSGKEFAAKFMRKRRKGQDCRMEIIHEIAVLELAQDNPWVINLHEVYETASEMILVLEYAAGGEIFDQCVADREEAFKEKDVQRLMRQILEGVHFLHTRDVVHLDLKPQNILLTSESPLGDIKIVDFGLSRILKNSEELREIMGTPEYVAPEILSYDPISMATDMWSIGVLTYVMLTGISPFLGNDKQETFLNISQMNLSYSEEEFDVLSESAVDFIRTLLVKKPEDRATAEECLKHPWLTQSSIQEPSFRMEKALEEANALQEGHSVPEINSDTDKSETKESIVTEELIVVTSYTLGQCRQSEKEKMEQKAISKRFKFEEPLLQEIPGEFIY

TBK1 (NLuc-TBK1) = target: T2, TBK1 (NLuc-TBK1) (Homo sapiens, UniProt Q9UHD2); test: NanoBRET cellular target engagement assay; type: cell-based; settings: HEK293, 0.5 μM tracer K-5; n = 1 where no error, SEM n = 3
T2 sequence (Q9UHD2 1-729): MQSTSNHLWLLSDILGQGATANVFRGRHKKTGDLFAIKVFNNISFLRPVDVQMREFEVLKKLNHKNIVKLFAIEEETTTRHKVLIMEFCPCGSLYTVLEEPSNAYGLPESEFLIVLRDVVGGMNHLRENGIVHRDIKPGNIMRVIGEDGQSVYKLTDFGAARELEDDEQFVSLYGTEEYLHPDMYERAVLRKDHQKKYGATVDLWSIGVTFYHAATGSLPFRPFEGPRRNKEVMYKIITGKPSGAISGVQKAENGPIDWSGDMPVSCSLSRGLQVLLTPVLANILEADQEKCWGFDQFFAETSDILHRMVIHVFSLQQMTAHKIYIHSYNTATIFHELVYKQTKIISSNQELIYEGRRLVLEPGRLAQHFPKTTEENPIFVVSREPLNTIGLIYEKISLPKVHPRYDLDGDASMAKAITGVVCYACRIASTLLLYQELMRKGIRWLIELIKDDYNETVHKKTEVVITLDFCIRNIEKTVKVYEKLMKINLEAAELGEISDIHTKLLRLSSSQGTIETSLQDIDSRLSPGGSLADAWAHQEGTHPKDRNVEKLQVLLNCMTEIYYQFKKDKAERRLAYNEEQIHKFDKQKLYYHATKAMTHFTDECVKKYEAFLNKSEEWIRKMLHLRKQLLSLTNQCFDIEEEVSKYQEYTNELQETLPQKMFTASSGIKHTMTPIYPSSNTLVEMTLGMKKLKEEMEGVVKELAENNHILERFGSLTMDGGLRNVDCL
In short: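 HEK293 cells were grown in DMEM with 10% FBS at 37 °C under 5% CO2, passaged every 72 h with trypsin and kept below confluency. Cells expressed NanoLuc fusions (DRAK1-NLuc or NLuc-TBK1). Dose–response was run per the manufacturer's protocol, with 0.5 μM tracer K-9 for DRAK1 and 0.5 μM tracer K-5 for TBK1. SEM was reported where assays were repeated.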

MARK4 (NLuc-MARK4) = target: T3, MARK4 (NLuc-MARK4) (Homo sapiens, UniProt Q96L34); test: NanoBRET cellular target engagement assay; type: cell-based; settings: HEK293, 0.5 μM tracer K-5; n = 1 where no error, SEM n = 2
T3 sequence (Q96L34 1-752): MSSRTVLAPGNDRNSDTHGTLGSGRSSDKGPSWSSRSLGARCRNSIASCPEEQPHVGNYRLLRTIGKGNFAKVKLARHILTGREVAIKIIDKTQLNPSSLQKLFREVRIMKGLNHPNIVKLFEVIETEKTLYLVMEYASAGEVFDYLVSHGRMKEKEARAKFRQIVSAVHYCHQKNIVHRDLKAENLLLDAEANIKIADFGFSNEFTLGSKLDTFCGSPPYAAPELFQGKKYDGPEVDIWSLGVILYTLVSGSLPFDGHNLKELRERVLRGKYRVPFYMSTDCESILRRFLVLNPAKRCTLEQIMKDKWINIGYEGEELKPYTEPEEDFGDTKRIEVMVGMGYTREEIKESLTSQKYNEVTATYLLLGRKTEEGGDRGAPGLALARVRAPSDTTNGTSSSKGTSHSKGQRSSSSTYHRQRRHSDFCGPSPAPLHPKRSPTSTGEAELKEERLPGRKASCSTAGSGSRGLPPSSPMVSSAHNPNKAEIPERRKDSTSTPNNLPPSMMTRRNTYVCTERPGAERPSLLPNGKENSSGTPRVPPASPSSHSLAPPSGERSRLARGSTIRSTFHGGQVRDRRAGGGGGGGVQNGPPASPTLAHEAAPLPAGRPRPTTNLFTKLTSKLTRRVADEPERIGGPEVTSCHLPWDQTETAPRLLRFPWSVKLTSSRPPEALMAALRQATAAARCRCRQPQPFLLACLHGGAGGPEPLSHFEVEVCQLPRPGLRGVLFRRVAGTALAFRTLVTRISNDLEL

Pe (permeability coefficient, PAMPA) (PAMPA permeability): low permeability
no. kinases ≤ 10 PoC in enzyme panel (16-member kinase panel): 14
SMILES: O=C(Nc1cccc(Nc2ncc(Br)c(NCCc3cnc[nH]3)n2)c1)N1CCCC1 [BX-912, reference compound]

Pe (permeability coefficient, PAMPA) (PAMPA permeability): below the limit of quantitation
no. kinases ≤ 10 PoC in enzyme panel (16-member kinase panel): 1
TBK1 NanoBRET IC50 (TBK1 (NLuc-TBK1)): submicromolar
SMILES: Cc1nn(CC(F)(F)F)cc1Nc1ncc(Br)c(NCc2ccc(S(N)(=O)=O)cc2)n1 [GSK8612, 4-(((5-Bromo-2-((3-methyl-1-(2,2,2-trifluoroethyl)-1H-pyrazol-4-yl)amino)pyrimidin-4-yl)-amino)methyl)benzenesulfonamide, reference compound]
no. kinases with PoC < 10 [1]: 8

DRAK1 NanoBRET IC50 (DRAK1 (DRAK1-NLuc)): submicromolar
no. kinases ≤ 10 PoC in enzyme panel (16-member kinase panel): 12
SMILES: O=C(NCCCNc1nc(Nc2cccc(CN3CCOCC3)c2)ncc1C1CC1)C1CCC1 [MRT67307, reference compound]

no. kinases ≤ 10 PoC in enzyme panel (16-member kinase panel): 13
SMILES: CN1CCc2cc(Nc3ncc(C4CC4)c(NCCCNC(=O)C4CCC4)n3)ccc2C1 [MRT68921, reference compound]

Further lines, the compound ahead of its results:

SMILES: NS(=O)(=O)c1ccc(CNc2nc(Nc3cccc(CN4CCOCC4)c3)ncc2Br)cc1 [Compound 6, 4-(((5-Bromo-2-((3-(morpholinomethyl)phenyl)amino)pyrimidin-4-yl)amino)methyl)benzenesulfonamide]
no. kinases with PoC < 10 [1]: 19
Pe (permeability coefficient, PAMPA) (PAMPA permeability): below the limit of quantitation
no. kinases ≤ 10 PoC in enzyme panel (16-member kinase panel): 4

SMILES: Cc1nn(CC(F)(F)F)cc1Nc1ncc(Br)c(NCCCNC(=O)C2CCC2)n1 [Compound 7, N-(3-((5-Bromo-2-((3-methyl-1-(2,2,2-trifluoroethyl)-1H-pyrazol-4-yl)amino)pyrimidin-4-yl)amino)propyl)cyclobutanecarboxamide]
no. kinases with PoC < 10 [1]: 62
S10 (1 μM) [1]: 0.154
DRAK1 NanoBRET IC50 (DRAK1 (DRAK1-NLuc)): submicromolar
no. kinases ≤ 10 PoC in enzyme panel (16-member kinase panel): 7
TBK1 NanoBRET IC50 (TBK1 (NLuc-TBK1)): submicromolar

SMILES: Cc1nn(CC(F)(F)F)cc1Nc1nccc(NCCCNC(=O)C2CCC2)n1 [Compound 8, N-(3-((2-((3-Methyl-1-(2,2,2-trifluoroethyl)-1H-pyrazol-4-yl)amino)pyrimidin-4-yl)amino)-propyl)cyclobutanecarboxamide]
no. kinases with PoC < 10 [1]: 1
no. kinases ≤ 10 PoC in enzyme panel (16-member kinase panel): 0

SMILES: Cc1nn(CC(F)(F)F)cc1Nc1ncc(Br)c(NCCc2cnc[nH]2)n1 [Compound 10, N^4-(2-(1H-Imidazol-5-yl)ethyl)-5-bromo-N^2-(3-methyl-1-(2,2,2-trifluoroethyl)-1H-pyrazol-4-yl)pyrimidine-2,4-diamine]
no. kinases with PoC < 10 [1]: 28
S10 (1 μM) [1]: 0.069
no. kinases ≤ 10 PoC in enzyme panel (16-member kinase panel): 0

SMILES: NS(=O)(=O)c1ccc(CNc2nc(Nc3cccc(CN4CCOCC4)c3)ncc2C2CC2)cc1 [Compound 11, 4-(((5-Cyclopropyl-2-((3-(morpholinomethyl)phenyl)amino)pyrimidin-4-yl)amino)methyl)-benzenesulfonamide]
no. kinases with PoC < 10 [1]: 3
S10 (1 μM) [1]: 0.007
Pe (permeability coefficient, PAMPA) (PAMPA permeability): low permeability
no. kinases ≤ 10 PoC in enzyme panel (16-member kinase panel): 1

SMILES: Cc1nn(CC(F)(F)F)cc1Nc1nccc(NCc2ccc(S(N)(=O)=O)cc2)n1 [Compound 12, 4-(((2-((3-Methyl-1-(2,2,2-trifluoroethyl)-1H-pyrazol-4-yl)amino)pyrimidin-4-yl)amino)methyl)benzenesulfonamide]
no. kinases with PoC < 10 [1]: 1
Pe (permeability coefficient, PAMPA) (PAMPA permeability): below the limit of quantitation
no. kinases ≤ 10 PoC in enzyme panel (16-member kinase panel): 0

SMILES: c1cc(CN2CCOCC2)cc(Nc2ncc(C3CC3)c(NCCc3c[nH]cn3)n2)c1 [Compound 14, N^4-(2-(1H-Imidazol-4-yl)ethyl)-5-cyclopropyl-N^2-(3-(morpholinomethyl)phenyl)pyrimidine-2,4-diamine]
no. kinases with PoC < 10 [1]: 27
S10 (1 μM) [1]: 0.067
Pe (permeability coefficient, PAMPA) (PAMPA permeability): low permeability
no. kinases ≤ 10 PoC in enzyme panel (16-member kinase panel): 6
MARK4 NanoBRET IC50 (MARK4 (NLuc-MARK4)): submicromolar

SMILES: c1cc(CN2CCOCC2)cc(Nc2nccc(NCCc3cnc[nH]3)n2)c1 [Compound 20, N^4-(2-(1H-Imidazol-5-yl)ethyl)-N^2-(3-(morpholinomethyl)phenyl)pyrimidine-2,4-diamine]
no. kinases with PoC < 10 [1]: 9
S10 (1 μM) [1]: 0.022
no. kinases ≤ 10 PoC in enzyme panel (16-member kinase panel): 1

SMILES: NS(=O)(=O)c1ccc(CNc2nc(Nc3cccc(NC(=O)N4CCCC4)c3)ncc2C2CC2)cc1 [Compound 21, N-(3-((5-Cyclopropyl-4-((4-sulfamoylbenzyl)amino)pyrimidin-2-yl)amino)phenyl)pyrrolidine-1-carboxamide]
no. kinases with PoC < 10 [1]: 1
no. kinases ≤ 10 PoC in enzyme panel (16-member kinase panel): 1

SMILES: O=C(NCCCNc1nc(Nc2cccc(NC(=O)N3CCCC3)c2)ncc1C1CC1)C1CCC1 [Compound 22, N-(3-((4-((3-(Cyclobutanecarboxamido)propyl)amino)-5-cyclopropylpyrimidin-2-yl)amino)-phenyl)pyrrolidine-1-carboxamide]
no. kinases with PoC < 10 [1]: 30
S10 (1 μM) [1]: 0.074
Pe (permeability coefficient, PAMPA) (PAMPA permeability): low permeability
DRAK1 NanoBRET IC50 (DRAK1 (DRAK1-NLuc)): submicromolar
no. kinases ≤ 10 PoC in enzyme panel (16-member kinase panel): 9
MARK4 NanoBRET IC50 (MARK4 (NLuc-MARK4)): submicromolar

— publication PMC8802302 (Journal of Medicinal Chemistry, 2021)
